Measurements reported in ChEMBL document CHEMBL1130198, “Inhibition of tubulin polymerization by 5,6-dihydroindolo[2,1-alpha]isoquinoline derivatives” (J Med Chem, 1997).

Tests used:
MDA-MB-231 [1] = assay: Inhibition of the growth of MDA-MB 231 human breast cancer cells; format: functional, cell-based
MCF7 = assay: Inhibition of estrogen receptor positive MCF-7 human breast cancer cell proliferation; format: functional, cell-based
Summary of the method: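 MCF-7 cells in EMEM with 10% FCS; treatment medium contains dextran-charcoal-treated FCS; exposure ca. 8 days; glutaraldehyde fixation, crystal violet staining, optical density read at 578 nm.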

MDA-MB-231 [2] = assay: Inhibition of estrogen receptor negative MDA-MB 231 breast cancer cell proliferation at 10 uM; format: functional, cell-based; details: Homo sapiens
Summary of the method: (§1)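 MDA-MB 231 cells grown in McCoy-5a with L-glutamine, gentamycin, NaHCO3 and 5% FCS, 5% CO2, 37 °C. Cells were seeded in 96-well plates and grown 2–3 days, then given medium containing compound; controls had 0.1% DMF. After about 4 days, cells were fixed with 1% glutaric dialdehyde, stained with 0.02% crystal violet, extracted with 70% EtOH, and OD578 was read against initial density.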

Tubulin [3] = target: T1, Tubulin (Bos taurus, UniProt Q6B856+Q862L2+Q862F3); assay: Inhibition of tubulin polymerization using isolated calf brain at 26 degrees C; format: functional
Tubulin [4] = target: T1, Tubulin; assay: Inhibition of tubulin polymerization using isolated calf brain; format: functional
Summary of the method: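 Twice-cycled, MAP-containing calf brain microtubules depolymerized in PEMG buffer (0.8 M glutamate, pH 6.6-6.7) at 0 °C; compound in DMSO, preincubated 15 min at 37 °C, chilled, GTP added; turbidity at 350 nm over 20 min after shift from 2 to 37 °C.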

MDA-MB-231 [5] = assay: Inhibition of estrogen receptor negative MDA-MB 231 breast cancer cell proliferation at 1 uM; format: functional, cell-based; details: Homo sapiens; summary of the method: as §1
[6] = target: Tubulin alpha chain (Bos taurus) (UniProt P81947); assay: Inhibition of colchicine binding to tubulin; details: concentration not given here
Tubulin [7] = target: T1, Tubulin; assay: Inhibition of tubulin polymerization using isolated calf brain at 37 degrees C; format: functional
Tubulin (Bos taurus) = Tubulin (Bos taurus) (UniProt Q6B856+Q862L2+Q862F3); assay: Inhibition of colchicine binding to tubulin; format: functional; details: concentration not given here
Summary of the method: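 Calf brain tubulin (prepared as for polymerization) diluted 1:10 in ice-cold PEM buffer (PIPES, EGTA, MgSO4, pH 6.6-6.7); 1 µM [3H]colchicine with 10 µM inhibitor, DMSO vehicle, 30 min at 37 °C; GTP added on ice, filtered through DEAE-cellulose, washed; tubulin-bound radioactivity by scintillation counting, tubulin-free mixtures as background. Mean of two independent experiments.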

MDA-MB-231 [8] = assay: Inhibition of estrogen receptor negative MDA-MB 231 breast cancer cell proliferation; format: functional, cell-based; details: Homo sapiens
Summary of the method: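 MDA-MB 231 cells (hormone-independent) in McCoy-5a with 5% FCS, grown 2–3 days in 96-well plates at 37 °C, 5% CO2, then medium with test compound (DMF stock; 0.1% DMF controls) for about 4 days; glutaraldehyde fixation, 0.02% crystal violet staining, ethanol extraction, OD 578 nm versus initial density. IC50 from two independent experiments.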

Chain of Tubulin alpha chain (Bos taurus) (P81947 whole entry, looked up): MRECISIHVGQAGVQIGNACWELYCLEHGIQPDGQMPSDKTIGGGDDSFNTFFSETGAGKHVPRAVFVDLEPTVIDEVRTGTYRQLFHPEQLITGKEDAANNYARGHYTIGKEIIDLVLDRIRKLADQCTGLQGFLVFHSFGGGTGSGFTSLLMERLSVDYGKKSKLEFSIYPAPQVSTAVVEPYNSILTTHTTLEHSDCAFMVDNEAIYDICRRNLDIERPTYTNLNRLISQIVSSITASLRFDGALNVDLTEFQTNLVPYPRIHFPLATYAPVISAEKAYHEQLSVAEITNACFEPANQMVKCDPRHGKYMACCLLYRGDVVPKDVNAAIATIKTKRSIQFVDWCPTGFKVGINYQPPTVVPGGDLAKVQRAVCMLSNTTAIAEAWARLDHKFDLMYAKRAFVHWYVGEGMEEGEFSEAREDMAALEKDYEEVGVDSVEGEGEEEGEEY

Row | Structure (SMILES) | IC50 (MDA-MB-231 [1]) | IC50 (MCF7) | also measured
1 | COc1cc2c(cc1O)CC[C@@H]1[C@@H]2CC[C@]2(C)[C@@H](O)CC[C@@H]12 [2-METHOXYESTRADIOL] |  |  | IC50 (MDA-MB-231 [2]): 5000 nM; IC50 (Tubulin [3]): 12000 nM; IC50 (Tubulin [4]): 60000 nM; IC50 (MDA-MB-231 [5]): 250 nM; inhibition [6]: 44%
2 | CCCCC1Cc2cc(O)ccc2-c2c(C#N)c3cc(O)c(O)cc3n21 (stereo unspecified) | 3400 nM | 2700 nM | IC50 (Tubulin [7]): 25000 nM; inhibition [6]: 54%
3 | CCCCC1Cc2cc(O)ccc2-c2c(C=O)c3ccc(O)cc3n21 (single isomer, unassigned; (-)) [listing 1 of 2 here] |  |  | inhibition (Tubulin (Bos taurus)): 22%
4 | CCCC1Cc2cc(O)ccc2-c2c(C=O)c3ccc(O)cc3n21 (single isomer, unassigned; (+)) [listing 1 of 2 here] |  |  | inhibition (Tubulin (Bos taurus)): 53%
5 | COc1cc([C@@H]2c3cc4c(cc3[C@H](O)[C@H]3COC(=O)[C@H]23)OCO4)cc(OC)c1OC [PODOFILOX] | 26 nM |  | 
6 | CC[C@]1(O)C[C@@H]2CN(CCc3c([nH]c4ccccc34)[C@@](C(=O)OC)(c3cc4c(cc3OC)N(C)[C@H]3[C@@](O)(C(=O)OC)[C@H](OC(C)=O)[C@]5(CC)C=CCN6CC[C@]43[C@@H]65)C2)C1 [VINBLASTINE] | 11 nM |  | 
7 | CCCCC1Cc2cc(O)ccc2-c2c(C=O)c3ccc(O)cc3n21 (stereo unspecified) | 1400 nM | 220 nM | 
8 | CCCC1Cc2cc(OC)ccc2-c2c(C=O)c3ccc(OC)cc3n21 (stereo unspecified) | > 10000 nM |  | 
9 | CCCCC1Cc2cc(O)ccc2-c2c(C=O)c3cc(O)c(O)cc3n21 (stereo unspecified) | 3200 nM | > 10000 nM | IC50 (Tubulin [7]): 19000 nM
10 | COc1cc2c(c(OC)c1OC)-c1ccc(OC)c(=O)cc1[C@@H](NC(C)=O)CC2 [COLCHICINE] | 30 nM |  | 
11 | CC/C(=C(\c1ccccc1)c1ccc(OCCN(C)C)cc1)c1ccccc1 [TAMOXIFEN] |  | 150 nM | 
12 | CCCC1Cc2cc(O)ccc2-c2c(C=O)c3ccc(O)cc3n21 (single isomer, unassigned; (+)) [listing 2 of 2 here] |  |  | IC50 (Tubulin [4]): 11000 nM
13 | CCCCC1Cc2cc(OC)ccc2-c2c(C#N)c3ccc(OC)cc3n21 (stereo unspecified) | 3100 nM |  | 
14 | CCCCC1Cc2cc(O)ccc2-c2c(C=O)c3ccc(O)cc3n21 (single isomer, unassigned; (-)) [listing 2 of 2 here] |  |  | IC50 (Tubulin [4]): > 60000 nM
15 | CCCCC1Cc2cc(O)ccc2-c2c(C#N)c3ccc(O)cc3n21 (stereo unspecified) |  | 540 nM | IC50 (Tubulin [7]): 13000 nM; IC50 (MDA-MB-231 [8]): 300 nM; inhibition [6]: 48%
16 | CCCCC1Cc2cc(O)ccc2-c2c(C(C)=O)c3ccc(O)cc3n21 (stereo unspecified) | 2200 nM | 2500 nM | 
17 | CCCCC1Cc2cc(O)ccc2-c2c(C=O)c3ccc(O)cc3n21 (stereo in doubt; (+)-6c) [listing 1 of 2 here] |  |  | inhibition (Tubulin (Bos taurus)): 69%
18 | CCCCC1Cc2cc(OC)ccc2-c2c(C=O)c3ccc(OC)cc3n21 (stereo unspecified) | 8700 nM |  | 
19 | CCCCC1Cc2cc(OC)ccc2-c2c(C(C)=O)c3ccc(OC)cc3n21 (stereo unspecified) | > 10000 nM |  | 
20 | CCCCC1Cc2cc(OC)ccc2-c2c(/C=N/C)c3ccc(OC)cc3n21 (stereo unspecified) | 7800 nM |  | 
21 | CCC1Cc2cc(O)ccc2-c2c(C=O)c3ccc(O)cc3n21 (stereo unspecified) | 2800 nM | 2500 nM | 
22 | CCCC1Cc2cc(O)ccc2-c2c(C=O)c3ccc(O)cc3n21 (single isomer, unassigned; (-)) [listing 1 of 2 here] |  |  | inhibition (Tubulin (Bos taurus)): 27%
23 | CCCC1Cc2cc(O)ccc2-c2c(C=O)c3ccc(O)cc3n21 (single isomer, unassigned; (-)) [listing 2 of 2 here] |  |  | IC50 (Tubulin [4]): > 70000 nM
24 | CCCCC1Cc2cc(O)ccc2-c2c(C=O)c3ccc(O)cc3n21 (stereo in doubt; (+)-6c) [listing 2 of 2 here] |  |  | IC50 (Tubulin [4]): 3100 nM

Continued, in another order:

Row | IC50 (MDA-MB-231 [1]) | IC50 (MCF7) | Structure (SMILES) | also measured
25 | > 10000 nM |  | CCCCC1Cc2cc(OC)ccc2-c2cc3cc(OC)c(OC)cc3n21 (stereo unspecified) | 
26 | > 10000 nM | > 10000 nM | CCCCC1Cc2cc(O)ccc2-c2cc3cc(O)c(O)cc3n21 (stereo unspecified) | 
27 | 2100 nM |  | CCCCC1Cc2cc(OC)ccc2-c2c(CNC)c3ccc(OC)cc3n21 (stereo unspecified) | 
28 | 2700 nM |  | CCCCC1Cc2cc(OC)ccc2-c2c(C#N)c3cc(OC)c(OC)cc3n21 (stereo unspecified) | 
29 | 7000 nM |  | CCCCC1Cc2cc(OC)ccc2-c2c(CNCc3ccccc3)c3ccc(OC)cc3n21 (stereo unspecified) | 
30 | 9000 nM |  | CCCCC1Cc2cc(OC)ccc2-c2c(C=O)c3cc(OC)c(OC)cc3n21 (stereo unspecified) | 
31 | > 10000 nM |  | CCCCC1Cc2cc(OC)ccc2-c2c(C=O)c3cc(OC)ccc3n21 (stereo unspecified) | 
32 | 300 nM | 290 nM | CCCC1Cc2cc(O)ccc2-c2c(C=O)c3ccc(O)cc3n21 (stereo unspecified) | 
33 | 2100 nM | 260 nM | CCCCC1Cc2cc(O)ccc2-c2c(/C=N/Cc3ccccc3)c3ccc(O)cc3n21 (stereo unspecified) | 
34 | 5700 nM |  | CCCCC1Cc2cc(OC)ccc2-c2c(/C=N/Cc3ccccc3)c3ccc(OC)cc3n21 (stereo unspecified) | 
35 | > 10000 nM |  | CCCCC1Cc2cc(OC)ccc2-c2c(/C=N/O)c3ccc(OC)cc3n21 (stereo unspecified) | 
36 | 200 nM | 650 nM | CCCCC1Cc2cc(O)ccc2-c2c(C=O)c3cc(O)ccc3n21 (stereo unspecified) | IC50 (Tubulin [7]): 19000 nM
